# High-throughput results as filed in PubChem BioAssay.
# DSG3 Ab inh: blocks pemphigus antibody binding to human desmoglein-3; DSG3-coupled beads, scFv-anti-DSG3-GFP binding, flow cytometry; hits give low values; AID 588358; P32926; 310,000 tested, 0.48% active; binding (percent of control), % at 10 µM;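 active = binding more than 3 SD below its plate's average and above zero; inconclusive = below that plate limit but binding exactly zero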;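 also: hits lower antibody fragment binding to DSG3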
# Scp-1 inhibitor: Scp-1 (human) phosphatase inhibition; inhibition, % at 20 µM; AID 493091; Q9GZU7; 340,000 tested, 0.88% active; Recombinant Scp1, phosphopeptide, malachite green phosphate absorbance;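 active = inhibition above about 50% at 20 µM, limit read from the data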;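 also: plate controls were DMSO wells with enzyme for no effect and wells lacking enzyme for full effect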
# Target sequence (Q9GZU7 76-261 limits assumed): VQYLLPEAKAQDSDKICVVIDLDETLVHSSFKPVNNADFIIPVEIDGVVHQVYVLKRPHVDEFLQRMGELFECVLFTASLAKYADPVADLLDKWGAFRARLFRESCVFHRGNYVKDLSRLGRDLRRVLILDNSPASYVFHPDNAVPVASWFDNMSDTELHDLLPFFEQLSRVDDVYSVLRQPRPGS
#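 Times: enzyme reaction 45 min at room temperature, colour 5 min, stabilisation 30 min. Material: SCP-1 catalytic fragment, aa 76-261. Medium: Acidic Tris acetate buffer with magnesium and detergent. Signal: colorimetric free-phosphate detection, absorbance 630 nm. Read-out basis: % inhibition of SCP-1 phosphate liberation. Reagent: Phosphorylated 17-residue peptide substrate.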
# LMPTP block: LMPTP (human) inhibition; P24666; inhibition, % at 20 µM; 360,000 tested, 0.22% active; recombinant LMPTP-A, OMFP fluorogenic substrate, fluorescence intensity; AID 651560;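 active = compounds that cut the enzyme signal by at least half of the control window in the single-dose screen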;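 also: plate controls were DMSO wells with enzyme plus substrate for no effect and substrate without enzyme for full effect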
# Target sequence (P24666 whole entry, looked up): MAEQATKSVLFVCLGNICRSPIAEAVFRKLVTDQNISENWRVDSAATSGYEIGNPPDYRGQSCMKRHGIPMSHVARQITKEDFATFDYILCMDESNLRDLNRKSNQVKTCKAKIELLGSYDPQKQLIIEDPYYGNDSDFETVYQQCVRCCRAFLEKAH
#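 Test system: LMPTP-A phosphatase enzyme; input: 0.625 nM LMPTP-A final; reagent: OMFP substrate, 400 µM final; compound dosing: 20 µM single dose, 3% DMSO; incubation: 50 min dark incubation at room temperature; measured by: endpoint fluorescence intensity from OMFP dephosphorylation; measure: % inhibition relative to no-enzyme and uninhibited control wells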
# SUMO1 PPI mod: SUMO1-SIM interaction modulation; P63165; SUMO1 binding to a labelled peptide, TR-FRET, 1 h; inhibition, % at 20 µM; 360,000 tested, 0.33% active; AID 602429; in the data active = inhibition above about 37%
# Target sequence (P63165 whole entry, looked up): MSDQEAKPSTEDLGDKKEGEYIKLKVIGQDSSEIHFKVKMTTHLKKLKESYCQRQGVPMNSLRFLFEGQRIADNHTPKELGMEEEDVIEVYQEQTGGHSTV
# STEP inh: blocks human striatal-enriched tyrosine phosphatase. recombinant STEP, OMFP fluorogenic substrate, fluorescence. P54829. inhibition, % at 20 µM. 360,000 tested, 0.25% active;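 active = inhibition at 20 µM, scaled per plate between control wells, above about 37%, limit read from the data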;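 also: 0% = DMSO with enzyme and substrate and 100% = substrate only without enzyme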
#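 Assay system: isolated STEP enzyme / Timing: 20 min at room temperature, dark / Doses: 20 µM, 1% DMSO / Technique: fluorescence intensity, excitation 480 nm, emission 540 nm / Reagent: fluorogenic phosphatase substrate OMFP at 25 µM final / Measure: percent inhibition scaled to no-enzyme and uninhibited-enzyme controls, plate-pattern corrected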
# Scp1 confirm: Scp-1 (human) inhibition, single-dose confirmed; 2,500 tested, 61% active; shares compounds with Scp-1 inhibitor; recombinant SCP-1 catalytic domain, phosphate release, malachite green absorbance; inhibition, % at 20 µM;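 also: plate controls were DMSO with enzyme for no effect and buffer wells lacking enzyme for full effect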
# Scp-1 MG ctr: colorimetric interference in Scp-1 counter-screen. shares compounds with Scp-1 inhibitor. Colorimetric interference counterscreen, malachite green absorbance 630 nm. apparent inhibition (interference), % at 20 µM. 2,500 tested, under 10 active;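 also: compounds added after enzyme reaction finished so only phosphate colour detection is probed; plate controls were DMSO wells with completed Scp-1 reaction for no effect and substrate wells lacking enzyme for full effect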
# Scp-1 Tm shift: validation of human Scp-1 inhibitors by thermal shift binding; Recombinant SCP1, Sypro Orange thermal shift Tm; shares compounds with Scp-1 inhibitor; thermal shift relative to vanadate control, % at 40 µM; 1,500 tested, 25% active;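 active = substances whose mean melting-temperature shift, as a percentage of the reference inhibitor's shift, reaches about 5.3%, limit read from the data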;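 also: 0% = Tm of DMSO wells and 100% = Tm with sodium orthovanadate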
# * hit, by the source's call; ? = inconclusive; · = no result given. This is a sample that favours compounds with a hit; in the whole collection about 1.7% have one here.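 The calls were made as follows, unless noted: active = inhibition of at least 30% at 20 µM; inactive = the rest.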
SMILES,DSG3 Ab inh,Scp-1 inhibitor,LMPTP block,SUMO1 PPI mod,STEP inh,Scp1 confirm,Scp-1 MG ctr,Scp-1 Tm shift
O=C(CCC1N=C2c3ccccc3N=C(SCC(=O)NCc3ccco3)N2C1=O)NCc1ccco1 (stereo not given),112.9,82.5*,-0.3,2.5,1.8,69.1*,-15.1,-17.2
CCn1c(SCC(=O)Nc2ccc(C)cc2)nnc1-c1ccccn1,101.7,0.8,-0.5,4.2,-1.6,·,·,·
COc1ccc(/C=C/c2ccc3ccccc3[n+]2C)cc1OC,143.8,99.1*,2.4,-29.6,0.4,4.5,-6.0,·
Cc1cc(C)nc(/N=C(/NC(=O)Nc2cccc(Cl)c2)Nc2ccccc2)n1,94.0,8.2,3.3,2.8,1.6,·,·,·
CCc1c(C)nc2cc(-c3cccc(Br)c3)[nH]n2c1=O,102.3,93.2*,1.3,11.9,22.2,62.3*,-12.3,-4.0
COc1ccc(NC(=O)CSc2nc(-c3ccco3)nc3cc(=O)[nH]n23)cc1Cl,99.4,53.2*,9.1,5.0,13.9,25.3,-19.7,·
CC(C)NC[C@@H](O)c1ccc(O)c(O)c1,120.4,31.7,0.3,-4.1,1.8,·,·,·
Cc1cc2nc3n(c2cc1C)CC1CC(C(=O)NCc2cccc(Br)c2)N(C)C31 (stereo not given),117.2,-4.9,-1.7,9.2,0.9,·,·,·
O=C(COC(=O)c1ccccc1Br)NCCC1=CCCCC1,100.7,-7.4,0.2,1.4,-1.5,·,·,·
Cc1cc(=O)[nH]c(SCC(=O)Nc2ccc(C(=O)O)cc2)n1,107.7,-2.0,-0.4,0.8,-0.6,·,·,·
Cn1c(=O)cc(SCC(=O)NCc2ccc(F)cc2)c2ccccc21,105.7,-5.6,-1.3,0.0,1.7,-18.8,-15.9,·
O=C(O)C1=C(C(=O)O)C2C=CC1C2,87.8,72.0*,0.6,24.5,33.3,51.6*,-15.0,-3.0
CCCN(C(=O)CSCc1ccccc1C)c1c(N)n(Cc2ccccc2)c(=O)[nH]c1=O,100.8,-4.0,-1.5,0.9,-0.2,·,·,·
O=C(O)c1cccc(S(=O)(=O)NCC2COc3ccccc3O2)c1 (stereo not given),111.8,-6.7,-1.0,-1.5,0.0,·,·,·
COc1ccc(OC)c(NC(=O)C2(C)CCN2C(=O)C2(c3ccccc3)CCCC2)c1 (stereo not given),·,·,0.6,0.4,-2.6,·,·,·
O=C(Cc1nnc(NC(=O)c2ccccc2)s1)N/N=C/c1ccc(O)cc1,115.5,61.5*,8.8,-13.5,26.0,48.6*,-7.9,5.2
O=C(c1ccccc1)c1cc(Cl)ccc1N1C(=O)C=CC1=O,84.2,-1.4,0.3,-1.5,-1.3,·,·,·
COc1ccc(CCn2c(=N)c(C(=O)NCc3ccco3)cc3c(=O)n4ccccc4nc32)cc1OC,93.5,11.8,27.0,50.8*,-0.7,·,·,·
Cc1cc2c(NC(=O)CC(C)(C)CC(=O)O)cccc2nn1,105.9,52.0*,1.4,-0.9,3.5,-8.1,-10.7,·
CSc1ccc(C(=O)C2CCCN(C(=O)CCc3cnn(C)c3)C2)cc1 (stereo not given),103.0,-10.2,0.7,2.3,-0.3,·,·,·
COc1ccc(C)cc1CN(C)c1ccc(S(=O)(=O)N2CCN(C)CC2)cn1,114.4,-4.9,-0.6,-7.7,2.2,·,·,·
O=C(COC(=O)c1ccccc1NCCO)Nc1cccc(S(=O)(=O)NC2=NCCCCC2)c1,100.8,58.2*,1.6,4.0,-0.9,48.1*,-10.6,-13.9
COc1ccc(N=N/C(=C\O)C(=O)c2cccs2)cc1,93.4,-9.3,3.4,-19.5,3.4,·,·,·
Nc1cc(C(=O)OCC(=O)c2ccc(CC(=O)N3CCOCC3)s2)ccc1Cl,?,54.2*,8.2,-9.3,2.5,39.4*,-15.8,6.2*
O=C(COC(=O)CCCC1=NS(=O)(=O)c2ccccc2N1)Nc1ccc(Br)cc1,105.5,50.7*,0.1,-7.8,-4.8,-20.9,-19.2,·
SMILES,DSG3 Ab inh,Scp-1 inhibitor,LMPTP block,SUMO1 PPI mod,STEP inh,Scp1 confirm,Scp-1 MG ctr,Scp-1 Tm shift
Cc1ccc(C(=O)NCc2occc2C(=O)O)o1,·,53.3*,-2.6,2.9,5.1,52.5*,-5.7,-0.3
NS(=O)(=O)c1ccc(CNC(=O)/C=C/c2ccco2)cc1,89.0,84.2*,5.6,20.7,4.4,70.1*,-5.4,2.8
Cn1cccc1C(=O)NC(=O)COC(=O)c1cc(Cl)ccc1[N+](=O)[O-],89.5,-13.9,-0.2,-21.2,-1.1,·,·,·
O=S(=O)(c1ccc(Br)cc1Cl)N1CCN(CCO)CC1,103.2,-2.5,0.2,-0.9,0.6,·,·,·
CCOC(=O)c1c(C)[nH]c(C(=O)N/N=C\c2ccccc2O)c1C,127.0,-10.3,-0.5,1.2,0.8,·,·,·
O=C(N/N=C/C(Cl)=C/c1ccc([N+](=O)[O-])cc1)C(=O)Nc1ccc(C(=O)O)cc1,96.6,85.4*,22.4,3.3,34.3,62.3*,-16.2,-2.8
Cc1ccc(C)c(C(=O)CCC(=O)N2CCN(c3ncccn3)CC2)c1,97.5,-9.0,0.4,5.9,-2.7,·,·,·
Cc1ccc2cc(C)c3nnc(SCC(=O)Nc4nc5c(s4)CCCC5)n3c2c1C,96.0,-3.5,1.7,-6.0,2.8,·,·,·
C/C=C/COC(=O)c1[nH]c2c(c1C)C(=O)CC(c1ccc(N(C)C)cc1)C2 (stereo not given),106.2,-0.4,4.2,4.0,-1.2,·,·,·
Cc1ccc(C(=O)O)cc1-c1ccc(/C=C2/NC(=O)N(c3ccccc3)C2=O)o1,94.3,63.0*,4.3,25.2,4.8,67.9*,-12.3,12.6*
CC(C)N1CCCC(C)(C(=O)Nc2nccc3ccccc23)C1 (stereo not given),·,·,-1.2,-3.1,2.0,·,·,·
O=C(NCCCN1CCCC1=O)Nc1ccccc1F,106.6,-3.6,-1.2,-2.7,-1.3,-5.6,-4.3,·
CCc1nnc(NC(=O)CSc2nc3[nH]c(=O)cc(O)c3s2)s1,·,0.4,0.7,12.6,1.4,·,·,·
CC(=O)c1ccc(NC(=O)C2CCN(S(=O)(=O)c3cccc4cccnc34)CC2)cc1,107.4,63.4*,0.1,0.0,3.2,-16.9,-15.6,·
COC(=O)C1=COC(OC2OC(CO)C(O)C(O)C2O)C2C1C=CC2(O)CO (stereo not given),·,58.2*,5.7,19.5,13.7,34.2*,-10.9,-6.4
COC(=O)[C@H]1C[C@H](O)CN1S(=O)(=O)c1ccc(Br)cc1F,108.9,53.3*,-0.7,2.9,-2.9,-14.8,-16.2,·
